Data: ChEMBL document CHEMBL1921722, “In vitro and in vivo evaluation of select kahalalide F analogs with antitumor and antifungal activities” (Bioorg Med Chem, 2011)
The source made the active and inactive calls. No cut-off for these calls is given here.

Experiments:
786-0 = experiment: Cytotoxicity against human 786-0 cells assessed as cell growth at 800 nM by sulforhodamine B assay relative to control; type: functional; settings: read-out: Activity
How it was run: (§1)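 Run at NCI in the DTP 60-cell-line human tumor panel by standard procedure. Compounds were first screened at a single concentration, then tested at five tenfold-spaced concentrations. GI50 is the concentration reducing treated-cell growth to half that of untreated controls; TGI is the concentration completely halting growth.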

SF-295 [1] = experiment: Antitumor activity against human SF295 cells xenografted in mouse assessed as tumor cell killing at 2.35 mg/kg, ip qd for 4 days by MTT assay; type: functional, organism-based; parameters: dose 2.35 mg/kg
UACC-62 [2] = experiment: Antitumor activity against human UACC62 cells xenografted in mouse assessed as tumor cell killing at 2.35 mg/kg, ip qd for 4 days by MTT assay; type: functional, organism-based; parameters: dose 2.35 mg/kg
SF-268 = experiment: Cytotoxicity against human SF268 cells assessed as cell growth at 80 uM by sulforhodamine B assay relative to control; type: functional; settings: read-out: Activity
SR [3] = experiment: Cytotoxicity against human SR cells assessed as cell growth at 80 uM by sulforhodamine B assay relative to control; type: functional; settings: read-out: Activity
CCRF-CEM [4] = experiment: Cytotoxicity against human CCRF-CEM cells assessed as cell growth at 8 uM by sulforhodamine B assay relative to control; type: functional; settings: read-out: Activity
HCT-15 = experiment: Cytotoxicity against human HCT15 cells assessed as cell growth at 8 nM by sulforhodamine B assay relative to control; type: functional; settings: read-out: Activity
HOP-92 = experiment: Cytotoxicity against human HOP92 cells assessed as cell growth at 8 uM by sulforhodamine B assay relative to control; type: functional; settings: read-out: Activity
Malme-3M = experiment: Cytotoxicity against human MALME-3M cells assessed as cell growth at 800 nM by sulforhodamine B assay relative to control; type: functional; settings: read-out: Activity
U-251 [5] = experiment: Antitumor activity against human U251 cells xenografted in mouse assessed as tumor cell killing at 2.35 mg/kg, ip qd for 4 days by MTT assay; type: functional, organism-based; parameters: dose 2.35 mg/kg
UACC-257 = experiment: Cytotoxicity against human UACC257 cells assessed as cell growth at 800 nM by sulforhodamine B assay relative to control; type: functional; settings: read-out: Activity
OVCAR-5 [6] = experiment: Antitumor activity against human OVCAR5 cells xenografted in mouse assessed as tumor cell killing at 2.35 mg/kg, ip qd for 4 days by MTT assay; type: functional, organism-based; parameters: dose 2.35 mg/kg
NCI-H322M = experiment: Cytotoxicity against human NCI-H322M cells assessed as cell growth at 800 nM by sulforhodamine B assay relative to control; type: functional; settings: read-out: Activity
MDA-MB-435 [7] = experiment: Antitumor activity against human MDA-MB-435 cells xenografted in mouse assessed as tumor cell killing at 2.35 mg/kg, ip qd for 4 days by MTT assay; type: functional, organism-based; parameters: dose 2.35 mg/kg
NCI-H522 [8] = experiment: Antitumor activity against human NCI-H522 cells xenografted in mouse assessed as tumor cell killing at 2.35 mg/kg, ip qd for 4 days by MTT assay; type: functional, organism-based; parameters: dose 2.35 mg/kg
CCRF-CEM [9] = experiment: Cytotoxicity against human CCRF-CEM cells by sulforhodamine B assay; type: functional; how it was run: as §1
CCRF-CEM [10] = experiment: Cytotoxicity against human CCRF-CEM cells assessed as cell growth at 80 nM by sulforhodamine B assay relative to control; type: functional; settings: read-out: Activity
CCRF-CEM [11] = experiment: Cytotoxicity against human CCRF-CEM cells assessed as cell growth at 8 nM by sulforhodamine B assay relative to control; type: functional; settings: read-out: Activity
CCRF-CEM [12] = experiment: Cytotoxicity against human CCRF-CEM cells assessed as cell growth at 800 nM by sulforhodamine B assay relative to control; type: functional; settings: read-out: Activity
SNB-19 = experiment: Cytotoxicity against human SNB19 cells assessed as cell growth at 80 uM by sulforhodamine B assay relative to control; type: functional; settings: read-out: Activity
SR [13] = experiment: Cytotoxicity against human SR cells assessed as cell growth at 8 uM by sulforhodamine B assay relative to control; type: functional; settings: read-out: Activity
CCRF-CEM [14] = experiment: Cytotoxicity against human CCRF-CEM cells assessed as cell growth at 80 uM by sulforhodamine B assay relative to control; type: functional; settings: read-out: Activity
NCI-H522 [15] = experiment: Antitumor activity against human NCI-H522 cells xenografted in mouse assessed as tumor cell killing at 3.1 mg/kg, ip qd for 4 days by MTT assay; type: functional, organism-based; parameters: dose 3.1 mg/kg
UACC-62 [16] = experiment: Antitumor activity against human UACC62 cells xenografted in mouse assessed as tumor cell killing at 3.1 mg/kg, ip qd for 4 days by MTT assay; type: functional, organism-based; parameters: dose 3.1 mg/kg
CAKI-1 [17] = experiment: Cytotoxicity against human Caki1 cells assessed as cell growth at 80 nM by sulforhodamine B assay relative to control; type: functional; settings: read-out: Activity
CAKI-1 [18] = experiment: Cytotoxicity against human Caki1 cells assessed as cell growth at 8 nM by sulforhodamine B assay relative to control; type: functional; settings: read-out: Activity
MDA-MB-435 [19] = experiment: Antitumor activity against human MDA-MB-435 cells xenografted in mouse assessed as tumor cell killing at 3.1 mg/kg, ip qd for 4 days by MTT assay; type: functional, organism-based; parameters: dose 3.1 mg/kg
CAKI-1 [20] = experiment: Cytotoxicity against human Caki1 cells by sulforhodamine B assay; type: functional; how it was run: as §1
U-251 [21] = experiment: Antitumor activity against human U251 cells xenografted in mouse assessed as tumor cell killing at 3.1 mg/kg, ip qd for 4 days by MTT assay; type: functional, organism-based; parameters: dose 3.1 mg/kg
CAKI-1 [22] = experiment: Cytotoxicity against human Caki1 cells assessed as cell growth at 800 nM by sulforhodamine B assay relative to control; type: functional; settings: read-out: Activity
SF-295 [23] = experiment: Antitumor activity against human SF295 cells xenografted in mouse assessed as tumor cell killing at 3.1 mg/kg, ip qd for 4 days by MTT assay; type: functional, organism-based; parameters: dose 3.1 mg/kg
CAKI-1 [24] = experiment: Cytotoxicity against human Caki1 cells assessed as cell growth at 80 uM by sulforhodamine B assay relative to control; type: functional; settings: read-out: Activity
CAKI-1 [25] = experiment: Cytotoxicity against human Caki1 cells assessed as cell growth at 8 uM by sulforhodamine B assay relative to control; type: functional; settings: read-out: Activity
OVCAR-5 [26] = experiment: Antitumor activity against human OVCAR5 cells xenografted in mouse assessed as tumor cell killing at 3.1 mg/kg, ip qd for 4 days by MTT assay; type: functional, organism-based; parameters: dose 3.1 mg/kg
[27] = read-out: pLC50 (the source's name) (converted)

C/C=C1\NC(=O)[C@H](Cc2ccccc2)NC(=O)[C@@H](C(C)C)NC(=O)[C@@H]([C@@H](C)CC)NC(=O)[C@H](NC(=O)[C@H](NC(=O)[C@H](CCCNCc2ccc(N3CCOCC3)cc2)NC(=O)[C@H]2CCCN2C(=O)[C@H](NC(=O)[C@@H](NC(=O)[C@@H](NC(=O)[C@H](NC(=O)CCCC(C)C)C(C)C)[C@@H](C)O)C(C)C)C(C)C)[C@@H](C)CC)[C@@H](C)OC(=O)[C@H](C(C)C)NC1=O
growth at 0.8 µM (786-0): 101%
Activity (SF-295 [1]): inactive
Activity (UACC-62 [2]): inactive
growth at 80 µM (SF-268): 18%
growth at 80 µM (SR [3]): -7%
growth at 8 µM (CCRF-CEM [4]): 82%
growth at 0.008 µM (HCT-15): 98%
growth at 8 µM (HOP-92): -2%
growth at 0.8 µM (Malme-3M): 117%
Activity (U-251 [5]): inactive
growth at 0.8 µM (UACC-257): 93%
Activity (OVCAR-5 [6]): inactive
growth at 0.8 µM (NCI-H322M): -76%
Activity (MDA-MB-435 [7]): inactive
Activity (NCI-H522 [8]): inactive
GI50 (CCRF-CEM [9]): 22.9 µM
CC50 (CCRF-CEM [9]; [27]): > 75.9 µM
TGI (CCRF-CEM [9]; read-out: pTGI (converted)): 39.8 µM
growth at 0.08 µM (CCRF-CEM [10]): 123%
growth at 0.008 µM (CCRF-CEM [11]): 122%
growth at 0.8 µM (CCRF-CEM [12]): 128%
growth at 80 µM (SNB-19): -5%
growth at 8 µM (SR [13]): 15%
growth at 80 µM (CCRF-CEM [14]): -31%

C/C=C1\NC(=O)[C@H](Cc2ccccc2)NC(=O)[C@@H](C(C)C)NC(=O)[C@@H]([C@@H](C)CC)NC(=O)[C@H](NC(=O)[C@H](NC(=O)[C@H](CCCNCc2ccc(F)c(C)c2)NC(=O)[C@H]2CCCN2C(=O)[C@H](NC(=O)[C@@H](NC(=O)[C@@H](NC(=O)[C@H](NC(=O)CCCC(C)C)C(C)C)[C@@H](C)O)C(C)C)C(C)C)[C@@H](C)CC)[C@@H](C)OC(=O)[C@H](C(C)C)NC1=O
Activity (NCI-H522 [15]): inactive
growth at 0.8 µM (786-0): 96%
Activity (UACC-62 [16]): inactive
growth at 0.08 µM (CAKI-1 [17]): 150%
growth at 0.008 µM (HCT-15): 100%
growth at 8 µM (HOP-92): -62%
growth at 0.008 µM (CAKI-1 [18]): 130%
growth at 0.8 µM (Malme-3M): 102%
growth at 0.8 µM (UACC-257): 88%
growth at 0.8 µM (NCI-H322M): -90%
Activity (MDA-MB-435 [19]): inactive
GI50 (CAKI-1 [20]): 1.45 µM
CC50 (CAKI-1 [20]; [27]): 4.79 µM
TGI (CAKI-1 [20]; read-out: pTGI (converted)): 2.63 µM
Activity (U-251 [21]): inactive
growth at 0.8 µM (CAKI-1 [22]): 103%
growth at 80 µM (SNB-19): -66%
Activity (SF-295 [23]): inactive
growth at 8 µM (SR [13]): -50%
growth at 80 µM (CAKI-1 [24]): -56%
growth at 8 µM (CAKI-1 [25]): -86%
Activity (OVCAR-5 [26]): inactive
